Structures can show the parent of a compound that is named as a salt.
Experiment: Inhibition of rat small intestinal maltase after 30 mins
Summary of the method: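 Enzyme source was rat small-intestinal brush-border membrane vesicles suspended in 0.1 M maleate buffer, pH 6.0. Substrate solutions were maltose 74 mM (maltase), sucrose 74 mM (sucrase) and isomaltose 7.4 mM (isomaltase). Glucose was measured by glucose oxidase. IC50 was read graphically from % inhibition versus log concentration.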

| IC50 [µM] | SMILES |
| --- | --- |
| > 236 | O=S(=O)([O-])O[C@H]([C@@H](O)[C@@H](O)[C@H](O)CO)[C@H](O)C[S+]1C[C@@H](O)[C@H](O)[C@H]1CO (stereo partly drawn) [1,4-dideoxy-1,4-{(S)-[(2S,3R,4S,5S,6R)-2,4,5,6,7-pentahydroxy-3-(sulfooxy)heptyl]-episulfoniumylidene}-D-arabinitol inner salt] |
| 57 | O=S(=O)([O-])O[C@H]([C@@H](O)[C@@H](O)[C@@H](O)CO)[C@H](O)C[S+]1C[C@@H](O)[C@H](O)[C@H]1CO (stereo partly drawn) [1,4-dideoxy-1,4-{(S)-[(2S,3R,4S,5S,6S)-2,4,5,6,7-pentahydroxy-3-(sulfooxy)heptyl]episulfoniumylidene}-D-arabinitol inner salt] |

The next lines start with the molecule.

| SMILES | IC50 [µM] |
| --- | --- |
| O=S(=O)([O-])O[C@H]([C@@H](O)[C@H](O)[C@H](O)CO)[C@H](O)C[S+]1C[C@@H](O)[C@H](O)[C@H]1CO (stereo partly drawn) [1,4-dideoxy-1,4-{(S)-[(2S,3R,4S,5R,6R)-2,4,5,6,7-pentahydroxy-3-(sulfooxy)heptyl]episulfoniumylidene}-D-arabinitol inner salt] | > 236 |
| O=S(=O)([O-])O[C@H]([C@@H](O)[C@H](O)[C@@H](O)CO)[C@H](O)C[S+]1C[C@@H](O)[C@H](O)[C@H]1CO (stereo partly drawn) [1,4-dideoxy-1,4-{(S)-[(2S,3R,4S,5R,6S)-2,4,5,6,7-pentahydroxy-3-(sulfooxy)heptyl]episulfoniumylidene}-D-arabinitol inner salt] | > 236 |
| O=S(=O)([O-])OC[C@H](O)C[S@@+]1C[C@@H](O)[C@H](O)[C@H]1CO [Salaprinol] | 3.2 |
| O=S(=O)([O-])O[C@@H]([C@H](O)[C@@H](O)CO)[C@H](O)C[S@@+]1C[C@@H](O)[C@H](O)[C@H]1CO [ponkoranol] | > 100 |
